Data taken from ChEMBL document CHEMBL1212735, “Metronidazole resistance in Prevotella spp. and description of a new nim gene in Prevotella baroniae” (2010).
Values after ≈ are worked out from the molar mass of the structure shown.

Key:
Assay type in all cases: functional
Prevotella bivia [1] = experiment: Antimicrobial activity against slow growing colonies of Prevotella bivia LBN 334 deficient in nim gene assessed as inhibition of growth at 48 hrs by agar dilution method; conditions: LBN 334, 48 h
Summary of the method: (§1)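 Slowly growing colonies inside the Etest inhibition zone, seen after prolonged incubation (an additional 72 h after the 48 h reading), were subcultured without antibiotic. They were then retested for metronidazole MIC by agar dilution on supplemented brucella blood agar under anaerobic conditions.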

Prevotella bivia [2] = experiment: Antimicrobial activity against slow growing colonies of Prevotella bivia LBN 350 deficient in nim gene assessed as inhibition of growth at 48 hrs by agar dilution method; conditions: LBN 350, 48 h; summary of the method: as §1
Prevotella baroniae [3] = experiment: Antimicrobial activity against Prevotella baroniae LBP19 expressing nimI gene assessed as inhibition of growth after three consecutive subcultures on compound free medium by agar dilution method; conditions: Segatella baroniae
Summary of the method: (§2)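 Stability of induced resistance: metronidazole-selected isolates were subcultured three consecutive times on drug-free brucella blood agar (5% sheep blood, hemin, vitamin K1) under anaerobic conditions, then MIC was redetermined by CLSI agar dilution. Resistance was called stable if the MIC held within ±1 dilution. Duplicate experiments.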

Prevotella bivia [4] = experiment: Antimicrobial activity against Prevotella bivia LBN 346 deficient in nim gene assessed as inhibition of growth at 48 hrs by agar dilution method; conditions: LBN 346, 48 h
Summary of the method: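 Agar dilution MIC on brucella agar with 5% sheep blood, hemin and vitamin K1, following CLSI M11-A7. Plates read after 48 h at 35°C under anaerobic conditions, with B. fragilis ATCC 25285T and B. thetaiotaomicron ATCC 29741 as controls. Assays in duplicate. Isolates kept at −80°C in brucella broth with 15% glycerol. Interpretation used EUCAST breakpoints (S ≤4, R ≥8 μg/ml).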

Prevotella nanceiensis [5] = experiment: Antimicrobial activity against slow growing colonies of Prevotella nanceiensis LBP 66 deficient in nim gene assessed as inhibition of growth at 48 hrs by agar dilution method; conditions: Hoylesella nanceiensis, LBP 66, 48 h
Summary of the method: (§3)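 Metronidazole MIC by agar dilution per CLSI M11-A7 on brucella agar with 5% sheep blood, hemin and vitamin K1. Plates incubated anaerobically at 35°C and read at 48 h, with a second reading after a further 72 h. B. fragilis ATCC 25285T and B. thetaiotaomicron ATCC 29741 served as controls. Done in duplicate; EUCAST breakpoints applied (S ≤4, R ≥8 μg/ml).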

Prevotella bivia [6] = experiment: Antimicrobial activity against slow growing colonies of Prevotella bivia LBN 336 deficient in nim gene assessed as inhibition of growth at 48 hrs by agar dilution method; conditions: LBN 336, 48 h; summary of the method: as §1
Prevotella baroniae [7] = experiment: Antimicrobial activity against Prevotella baroniae LBN 427 expressing nimI gene assessed as inhibition of growth after several passages on plates containing increasing concentrations of compound by agar dilution method; conditions: Segatella baroniae
Summary of the method: (§4)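 Induction of metronidazole resistance: bacterial suspensions inoculated onto brucella blood agar (5% sheep blood, hemin, vitamin K1) containing metronidazole at increasing concentrations, grown anaerobically at 37°C. Colonies growing at the highest concentration were retested for MIC by CLSI agar dilution on the same agar. Duplicate experiments.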

Prevotella nanceiensis [8] = experiment: Antimicrobial activity against slow growing colonies of Prevotella nanceiensis LBN 297 deficient in nim gene assessed as inhibition of growth at 48 hrs by agar dilution method; conditions: Hoylesella nanceiensis, LBN 297, 48 h; summary of the method: as §3
Prevotella bivia [9] = experiment: Antimicrobial activity against Prevotella bivia LBN 467 deficient in nim gene assessed as inhibition of growth at 48 hrs by agar dilution method; conditions: LBN 467, 48 h
Summary of the method: (§5)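 Metronidazole MIC by agar dilution (CLSI M11-A7) on brucella agar with 5% sheep blood, hemin and vitamin K1. Plates were read after 48 h at 35°C under anaerobic conditions. Susceptible was MIC ≤ 4 μg/ml and resistant MIC ≥ 8 μg/ml (EUCAST). B. fragilis ATCC 25285T and B. thetaiotaomicron ATCC 29741 were run as controls. Duplicate assays.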

Prevotella bivia [10] = experiment: Antimicrobial activity against slow growing colonies of Prevotella bivia LBN 346 deficient in nim gene assessed as inhibition of growth at 48 hrs by agar dilution method; conditions: LBN 346, 48 h; summary of the method: as §1
Prevotella bivia [11] = experiment: Antimicrobial activity against Prevotella bivia LBN 333 deficient in nim gene assessed as inhibition of growth at 48 hrs by agar dilution method; conditions: LBN 333, 48 h; summary of the method: as §5
Prevotella bivia [12] = experiment: Antimicrobial activity against Prevotella bivia LBN 339 deficient in nim gene assessed as inhibition of growth at 48 hrs by agar dilution method; conditions: LBN 339, 48 h; summary of the method: as §5
Prevotella buccae = experiment: Antimicrobial activity against Prevotella buccae LBN 465 deficient in nimI gene assessed as inhibition of growth after three consecutive subcultures on compound free medium by agar dilution method; conditions: Segatella buccae
Summary of the method: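 Resistance induction: bacterial suspensions were plated on supplemented brucella blood agar with rising metronidazole concentrations. Colonies from the highest concentration were tested by agar dilution. MIC was then redetermined after three consecutive subcultures on drug-free agar. Resistance counted as stable if the MIC held within ±1 dilution. Anaerobic growth at 37°C. Duplicate experiments.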

Prevotella nanceiensis [13] = experiment: Antimicrobial activity against Prevotella nanceiensis LBN 410 deficient in nim gene assessed as inhibition of growth at 48 hrs by agar dilution method; conditions: Hoylesella nanceiensis, LBN 410, 48 h; summary of the method: as §5
Prevotella baroniae [14] = experiment: Antimicrobial activity against Prevotella baroniae LBN 427 expressing nim gene assessed as inhibition of growth at 48 hrs by agar dilution method; conditions: Segatella baroniae, LBN 427, 48 h; summary of the method: as §5
Prevotella bivia [15] = experiment: Antimicrobial activity against slow growing colonies of Prevotella bivia LBN 332 deficient in nim gene assessed as inhibition of growth at 48 hrs by agar dilution method; conditions: LBN 332, 48 h; summary of the method: as §1
Prevotella bivia [16] = experiment: Antimicrobial activity against Prevotella bivia LBN 332 deficient in nimI gene assessed as inhibition of growth after three consecutive subcultures on compound free medium by agar dilution method; summary of the method: as §2
Prevotella bivia [17] = experiment: Antimicrobial activity against Prevotella bivia LBN 330 deficient in nim gene assessed as inhibition of growth at 48 hrs by agar dilution method; conditions: LBN 330, 48 h; summary of the method: as §5
Prevotella bivia [18] = experiment: Antimicrobial activity against Prevotella bivia LBN 464 deficient in nim gene assessed as inhibition of growth at 48 hrs by agar dilution method; conditions: LBN 464, 48 h; summary of the method: as §5
Prevotella nanceiensis [19] = experiment: Antimicrobial activity against slow growing colonies of Prevotella nanceiensis LBN 293b deficient in nim gene assessed as inhibition of growth at 48 hrs by agar dilution method; conditions: Hoylesella nanceiensis; summary of the method: as §3
Prevotella baroniae [20] = experiment: Antimicrobial activity against Prevotella baroniae LBN 430 expressing nimI gene assessed as inhibition of growth after several passages on plates containing increasing concentrations of compound by agar dilution method; conditions: Segatella baroniae; summary of the method: as §4
Prevotella bivia [21] = experiment: Antimicrobial activity against slow growing colonies of Prevotella bivia LBN 478 deficient in nim gene assessed as inhibition of growth at 48 hrs by agar dilution method; conditions: LBN 478, 48 h; summary of the method: as §3
Prevotella nanceiensis [22] = experiment: Antimicrobial activity against Prevotella nanceiensis LBN 293b deficient in nimI gene assessed as inhibition of growth after three consecutive subcultures on compound free medium by agar dilution method; conditions: Hoylesella nanceiensis; summary of the method: as §2
Prevotella nanceiensis [23] = experiment: Antimicrobial activity against Prevotella nanceiensis LBN 293b deficient in nim gene assessed as inhibition of growth at 48 hrs by agar dilution method; conditions: Hoylesella nanceiensis; summary of the method: as §5
Prevotella baroniae [24] = experiment: Antimicrobial activity against Prevotella baroniae LBN 475 expressing nim gene assessed as inhibition of growth at 48 hrs by agar dilution method; conditions: Segatella baroniae, LBN 475, 48 h; summary of the method: as §5
Bacteroides fragilis = experiment: Antimicrobial activity against Bacteroides fragilis ATCC 25285T deficient in nimI gene assessed as inhibition of growth at 48 hrs by agar dilution method; summary of the method: as §5

**Q.** With `Cc1ncc([N+](=O)[O-])n1CCO` [METRONIDAZOLE] as the compound, how does the MIC (Prevotella bivia [1]) read?
**A.** The MIC was 16 µg/mL (≈ 93.5 µM).

**Q.** And the MIC (Prevotella bivia [2])?
**A.** The MIC was 16 µg/mL (≈ 93.5 µM).

**Q.** And the MIC (Prevotella baroniae [3])?
**A.** Its MIC is 128 µg/mL (≈ 748 µM).

**Q.** And the MIC (Prevotella bivia [4])?
**A.** Its MIC is 1 µg/mL (≈ 5.84 µM).

**Q.** What about the MIC (Prevotella nanceiensis [5]) of the same compound?
**A.** Its MIC is 8 µg/mL (≈ 46.7 µM).

**Q.** And the MIC (Prevotella bivia [6])?
**A.** The MIC was 32 µg/mL (≈ 187 µM).

**Q.** What about the MIC (Prevotella baroniae [7]) of the same compound?
**A.** Its MIC is 128 µg/mL (≈ 748 µM).

**Q.** What about the MIC (Prevotella nanceiensis [8]) of the same compound?
**A.** Its MIC is 16 µg/mL (≈ 93.5 µM).

**Q.** What about the MIC (Prevotella bivia [9]) of the same compound?
**A.** Its MIC is 16 µg/mL (≈ 93.5 µM).

**Q.** What about the MIC (Prevotella bivia [10]) of the same compound?
**A.** The MIC was 16 µg/mL (≈ 93.5 µM).

**Q.** What about the MIC (Prevotella bivia [11]) of the same compound?
**A.** The MIC was 2 µg/mL (≈ 11.7 µM).

**Q.** What about the MIC (Prevotella bivia [12]) of the same compound?
**A.** The MIC was 2 µg/mL (≈ 11.7 µM).

**Q.** What about the MIC (Prevotella buccae) of the same compound?
**A.** The MIC was 64 µg/mL (≈ 374 µM).

**Q.** What about the MIC (Prevotella nanceiensis [13]) of the same compound?
**A.** Its MIC is 1 µg/mL (≈ 5.84 µM).

**Q.** And the MIC (Prevotella baroniae [14])?
**A.** Its MIC is 4 µg/mL (≈ 23.4 µM).

**Q.** And the MIC (Prevotella bivia [15])?
**A.** Its MIC is 32 µg/mL (≈ 187 µM).

**Q.** And the MIC (Prevotella bivia [16])?
**A.** The MIC was > 256 µg/mL.

**Q.** What about the MIC (Prevotella bivia [17]) of the same compound?
**A.** The MIC was 2 µg/mL (≈ 11.7 µM).

**Q.** And the MIC (Prevotella bivia [18])?
**A.** The MIC was 8 µg/mL (≈ 46.7 µM).

**Q.** What about the MIC (Prevotella nanceiensis [19]) of the same compound?
**A.** Its MIC is 32 µg/mL (≈ 187 µM).

**Q.** And the MIC (Prevotella baroniae [20])?
**A.** Its MIC is 128 µg/mL (≈ 748 µM).

**Q.** And the MIC (Prevotella bivia [21])?
**A.** Its MIC is 8 µg/mL (≈ 46.7 µM).

**Q.** And the MIC (Prevotella nanceiensis [22])?
**A.** The MIC was 256 µg/mL (≈ 1500 µM).

**Q.** And the MIC (Prevotella nanceiensis [23])?
**A.** Its MIC is 2 µg/mL (≈ 11.7 µM).

**Q.** And the MIC (Prevotella baroniae [24])?
**A.** Its MIC is 4 µg/mL (≈ 23.4 µM).

**Q.** What about the MIC (Bacteroides fragilis) of the same compound?
**A.** Its MIC is 0.5 µg/mL (≈ 2.92 µM).
